Reference: article PMC3217223 (Bioorganic & Medicinal Chemistry, 2009)
Where a name gives a salt, the structure may show the parent alone.

Experiments:
NMDA receptors = format: cell-based; details: cerebellar granule neurons, glutamate or NMDA 100 μM + glycine 10 μM
[1] = system: bloodstream form T. brucei (strain 427); assay: T. brucei culturing and drug test; format: cell-based, Trypanosoma brucei; details: at concentrations up to 5 mg mL^−1
How it was run: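 Parasites were kept at 37 °C in modified Iscove's medium (pH 7.4) and grown for 48 h with a range of test compound concentrations. Cell density at each concentration was counted by hemocytometer and expressed as percent of untreated control growth. Concentrations giving 50% and 90% growth inhibition (IC₅₀, IC₉₀) were determined. Run in triplicate.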

[2] = system: herpes simplex virus type 1; format: cell-based; details: microscopy and MTS assay
[3] = system: herpes simplex virus type 2; format: cell-based; details: microscopy and MTS assay
vaccinia virus = format: cell-based
feline coronavirus = format: cell-based; details: microscopy and MTS assay
parainfluenza-3 virus = format: cell-based; details: microscopy and MTS assay
[4] = system: respiratory syncytial virus; format: cell-based; details: microscopy and MTS assay
[5] = system: vesicular stomatitis virus; format: cell-based
sindbis virus = format: cell-based; details: microscopy and MTS assay
Punta Toro virus = format: cell-based; details: microscopy and MTS assay
Coxsackievirus B4 = format: cell-based; details: microscopy and MTS assay
Reovirus-1 = format: cell-based; details: microscopy and MTS assay
influenza virus A/H1N1 = format: cell-based, influenza virus A/Puerto Rico/8/34 (H1N1); details: influenza virus A/H1N1 (A/Puerto Rico/8/34); microscopy and MTS assay
influenza virus A/H3N2 = format: cell-based, influenza virus A/Hong Kong/7/87 (H3N2); details: influenza virus A/H3N2 (A/Hong Kong/7/87); microscopy and MTS assay
influenza virus B = format: cell-based, influenza virus B/Hong Kong/5/72; details: influenza virus B (B/Hong Kong/5/72); microscopy and MTS assay

| SMILES | NMDA receptor antagonism (in words) (NMDA receptors) | Trypanocidal activity (in words) [1] | Antiviral activity [2] | Antiviral activity [3] | Antiviral activity (vaccinia virus) | Antiviral activity (feline coronavirus) | Antiviral activity (parainfluenza-3 virus) | Antiviral activity [4] | Antiviral activity [5] | Antiviral activity (sindbis virus) | Antiviral activity (Punta Toro virus) | Antiviral activity (Coxsackievirus B4) | Antiviral activity (Reovirus-1) | Antiviral activity (influenza virus A/H1N1) | Antiviral activity (influenza virus A/H3N2) | Antiviral activity (influenza virus B) |
| --- | --- | --- | --- | --- | --- | --- | --- | --- | --- | --- | --- | --- | --- | --- | --- | --- |
| CNC12CC3CC(CC(C3)O1)C2 [Compound 4, N-Methyl(2-oxaadamant-1-yl)amine hydrochloride] | inactive | no activity | None of the tested compounds displayed activity | None of the tested compounds displayed activity | None of the tested compounds displayed activity | None of the tested compounds displayed activity | None of the tested compounds displayed activity | None of the tested compounds displayed activity | None of the tested compounds displayed activity | None of the tested compounds displayed activity | None of the tested compounds displayed activity | None of the tested compounds displayed activity | None of the tested compounds displayed activity | none of the compounds was found to be active | none of the compounds was found to be active | none of the compounds was found to be active |
| NC12CC3CC(CC(C3)O1)C2 [Compound 7, (2-Oxaadamant-1-yl)amine hydrochloride] | inactive | no activity | None of the tested compounds displayed activity | None of the tested compounds displayed activity | None of the tested compounds displayed activity | None of the tested compounds displayed activity | None of the tested compounds displayed activity | None of the tested compounds displayed activity | None of the tested compounds displayed activity | None of the tested compounds displayed activity | None of the tested compounds displayed activity | None of the tested compounds displayed activity | None of the tested compounds displayed activity | none of the compounds was found to be active | none of the compounds was found to be active | none of the compounds was found to be active |
